Results on one compound are retold here after ChEMBL document CHEMBL3813647, “Discovery of an Orally Active and Liver-Targeted Prodrug of 5-Fluoro-2'-Deoxyuridine for the Treatment of Hepatocellular Carcinoma” (J Med Chem, 2016).

For orientation: Cmax means the peak of the concentration-time curve. The term IC50 denotes the point on the concentration scale where inhibition reaches its midpoint. In general, half-life refers to how long it takes for the measured level to halve. A higher half-life goes with slow decline. One may read the inhibition in vivo as the percentage by which the read-out fell short of the control.

Series [1] relates to Plasma. As to the kind of experiment: AUC (infinity) in Sprague-Dawley rat plasma assessed as FDUR formation at 52.17 mg/kg administered through oral gavage measured up to 24 hrs by HPLC-MS/MS analysis. Type of series: ADME, organism-based. Also noted: dose 52.17 mg/kg, time infinity, route oral. Conditions: in vivo. The essentials: (§1)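 Male Sprague-Dawley rats (220 ± 20 g), single gavage of 0.096 mmol/kg. FDUR was dosed in H2O; the prodrugs were dosed in 20% hydroxypropyl-β-cyclodextrin. n = 3 per time point, sampled at 0.25–24 h. Plasma (EDTA-K2, cardiac puncture) and freeze-clamped liver were homogenized in 20 mM EDTA-K2/70% MeOH. Analytes measured by HPLC-MS/MS in ESI negative mode.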

In series [2] the test system is Liver. As to the kind of experiment: Cmax in Sprague-Dawley rat liver assessed as FDUR formation at 52.17 mg/kg administered through oral gavage measured up to 24 hrs by HPLC-MS/MS analysis. The format is ADME, organism-based. On the set-up: dose 52.17 mg/kg, route oral. Conditions: in vivo. The essentials: as §1
Series [3] relates to Liver. As to the kind of experiment: Cmax in Sprague-Dawley rat liver assessed as FdUMP formation at 52.17 mg/kg administered through oral gavage measured up to 24 hrs by HPLC-MS/MS analysis. The format is ADME, organism-based. Also noted: dose 52.17 mg/kg, route oral. Conditions: in vivo. The essentials: as §1
The test system of series [4] is Liver. As to the kind of experiment: AUC (infinity) in Sprague-Dawley rat liver assessed as (S)-2-((R)-(((2R,3S,5R)-5-(5-fluoro-2,4-dioxo-3,4-dihydropyrimidin-1(2H)-yl)-3-hydroxytetrahydrofuran-2-yl)methoxy)(2-methylbenzyloxy)phosphorylamino)propanoate formation at 52.17 mg/kg administered through oral gavage measured up to 24 hrs by HPLC-MS/MS analysis. Type of series: ADME, organism-based. On the set-up: dose 52.17 mg/kg, route oral, time infinity. The note with it: in vivo. The essentials:
as §1

For series [5], the system named is Liver. As to the kind of experiment: AUC (infinity) in Sprague-Dawley rat liver assessed as 5-FU formation at 52.17 mg/kg administered through oral gavage measured up to 24 hrs by HPLC-MS/MS analysis. The format is ADME, organism-based. Also noted: dose 52.17 mg/kg, route oral, time infinity. The note with it: in vivo. The essentials: as §1
Series [6] in a line: Ratio of FdUMP AUC (infinity) in Sprague-Dawley rat liver to FDUR AUC (infinity) in Sprague-Dawley rat plasma at 52.17 mg/kg administered through oral gavage. Type of series: ADME, organism-based. Conditions: in vivo. The essentials:
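Male Sprague-Dawley rats (220 20 g), single gavage of 0.096 mmol/kg prodrug in 20% hydroxypropyl-β-cyclodextrin. Blood by cardiac puncture under isoflurane and liver at 0.25–24 h, n = 3 per time point. Liver freeze-clamped and homogenized in 20 mM EDTA-K2/70% MeOH. FdUMP (liver) and FDUR (plasma) by HPLC-MS/MS, negative ESI. Index = AUC(inf) liver FdUMP / AUC(inf) plasma FDUR.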

Series [7] can be described thus: Ratio of FDUR AUC (infinity) in Sprague-Dawley rat liver to FDUR AUC (infinity) in Sprague-Dawley rat plasma at 52.17 mg/kg administered through oral gavage. The format is ADME, organism-based. Conditions: other tissue.
The test system of series [8] is Liver. As to the kind of experiment: Drug metabolism in Sprague-Dawley rat liver S9 fraction assessed as (S)-2-((R)-(((2R,3S,5R)-5-(5-fluoro-2,4-dioxo-3,4-dihydropyrimidin-1(2H)-yl)-3-hydroxytetrahydrofuran-2-yl)methoxy)(2-methylbenzyloxy)phosphorylamino)propanoate formation at 20 ug/mL after 20 mins by HPLC-MS/MS analysis. The format is ADME, subcellular. Conditions: s9, 20 min, TDE = time-dependent effect. The essentials:
(§2)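 Rat liver S9 (10 mg/mL) incubated with compound at 20 μg/mL. Parent, intermediate A and FdUMP followed over time by HPLC-MS/MS. Negative control run without NADPH.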

Series [9] concerns Liver. As to the kind of experiment: Drug metabolism in Sprague-Dawley rat liver S9 fraction assessed as FdUMP formation at 20 ug/mL preincubated for 5 mins followed by NADPH addition measured at 20 mins by HPLC-MS/MS analysis. Type of series: ADME, subcellular. The note with it: s9, 20 min. A digest of the protocol: as §2
Series [10] concerns Liver. As to the kind of experiment: Drug metabolism in Sprague-Dawley rat liver S9 fraction assessed as FdUMP formation at 20 ug/mL after 20 mins by HPLC-MS/MS analysis in absence of NADPH. The note with it: s9, 20 min. The format is ADME. A digest of the protocol:
as §2

The test system of series [11] is Plasma. As to the kind of experiment: Drug metabolism in Sprague-Dawley rat plasma assessed as o-methylhippuric acid formation. The format is ADME, cell-free.
Series [12] is described as follows: Cytotoxicity against human SMMC7721 cells assessed as reduction in cell viability after 72 hrs by MTT assay. The format is functional, cell-based. The note with it: SMMC-7721, 72 h. A digest of the protocol: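 Cells in RPMI-1640 with 10% FBS, seeded at 4 × 10³ per well and attached for 24 h. Compound (DMSO ≤0.5% final) added for 72 h at 37 °C, 5% CO2. Viability read by MTT. IC50 set against 0.5% DMSO-treated cells taken as 100% viable. Mean of two independent experiments, each run in triplicate.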
(Tetrazolium assays rely on reduction of a dye to a coloured formazan, in cell work by metabolically active cells.)

Series [13] is described as follows: Half life in human plasma by HPLC-MS/MS analysis. Type of series: ADME, cell-free. The essentials:
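Compound at 1 μg/mL final in dog or human plasma, 37 °C. Sampled at 0–24 h and quenched with ice-cold MeOH containing internal standard. Parent measured by LC-MS/MS in ESI negative mode; t1/2 calculated from percent remaining versus 0 h.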

Series [14] relates to Mus musculus. As to the kind of experiment: Toxicity in KM mouse assessed as weight loss at 2 to 3 mg/kg, administered through oral gavage after 1 to 5 days. Type of series: organism-based. Conditions: in vivo, in the assay text read “2 to 3 g/kg” for “2 to 3 mg/kg”. A digest of the protocol: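 Female KM mice (20 2 g), fasted overnight, 5 per group. Single oral gavage at 2 or 3 g/kg in 57% hydroxypropyl-β-cyclodextrin. Watched continuously for 4 h, intermittently to 24 h, then occasionally to day 15 for weight, appetite and behaviour. Mean body weight change tracked days 1–15. Organs examined macroscopically at sacrifice on day 15.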

In series [15] the test system is H22. As to the kind of experiment: Antitumor activity against mouse H22 cells implanted in KM mouse assessed as tumor growth inhibition at 260 mg/kg administered daily through oral gavage after 8 days. The format is functional. The note with it: 192 h. A digest of the protocol:
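Syngeneic H22 hepatoma: 2 × 10⁶ cells injected s.c. in the axilla (0.9% saline) of female KM mice, n = 10 per group. From day 2, daily oral gavage for 8 days. Test agent given in 35% PEG400; sorafenib suspended in 0.5% CMC-Na. Tumor weight taken on day 8; inhibition rate calculated versus the vehicle group.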

Series [16] deals with Mus musculus. As to the kind of experiment: Toxicity in KM mouse implanted with mouse H22 cells assessed as body weight level at 130 mg/kg administered daily through oral gavage after 8 days (reference value: 21.7 to 22.3 g). The note with it: in vivo, 192 h. Type of series: organism-based.
Series [17] concerns Mus musculus. As to the kind of experiment: Toxicity in KM mouse implanted with mouse H22 cells assessed as body weight level at 260 mg/kg administered daily through oral gavage after 8 days (reference value: 21.7 to 22.3 g). Conditions: in vivo, 192 h. Type of series: organism-based.
The subject of series [18] is Plasma. As to the kind of experiment: Cmax in Sprague-Dawley rat plasma assessed as (S)-2-((R)-(((2R,3S,5R)-5-(5-fluoro-2,4-dioxo-3,4-dihydropyrimidin-1(2H)-yl)-3-hydroxytetrahydrofuran-2-yl)methoxy)(2-methylbenzyloxy)phosphorylamino) propanoate formation at 52.17 mg/kg administered through oral gavage measured up to 24 hrs by HPLC-MS/MS analysis. Type of series: ADME, organism-based. On the set-up: dose 52.17 mg/kg, route oral. Conditions: in vivo. The essentials:
as §1

Series [19] has as its system Mus musculus. As to the kind of experiment: Toxicity in KM mouse assessed as damage to liver at 2 to 3 g/kg, administered through oral gavage after 15 days. Conditions: in vivo, 360 h.
The test system of series [20] is Mus musculus. As to the kind of experiment: Toxicity in KM mouse assessed as damage to spleen at 2 to 3 g/kg, administered through oral gavage after 15 days. The note with it: in vivo, 360 h.
In series [21] the test system is Mus musculus. As to the kind of experiment: Toxicity in KM mouse assessed as damage to kidney at 2 to 3 g/kg, administered through oral gavage after 15 days. Conditions: in vivo, 360 h.

As for `Cc1ccccc1CO[P@](=O)(N[C@@H](C)C(=O)OC(C)C)OC[C@H]1O[C@@H](n2cc(F)c(=O)[nH]c2=O)C[C@@H]1O`, the AUC in series [1] was found to be 26 ng·h/mL; in series [4] it was 5509 ng·h/g; in series [5], 257 ng·h/g. Moreover, the highest concentration (Cmax) is 747 ng/g in series [2], 340 ng/g in series [3] and 234 ng/mL in series [18]. The entries for the “Ratio AUC” value in [6] and in series [7] were 20.9 and 59.3, respectively. Further, the Drug metabolism entry in [8] was “tde”; in series [9] it was “metabolite_detected”; in series [10], “metabolite_notdetected”; in series [11], “metabolite_detected”. In addition, the IC50 in series [12] worked out at 250 µM. In series [13], the half-life was greater than 24 h. Further, the Activity entry in [14] is listed as “Non-toxic”; in [16], 23.8 g; in series [17], 22.3 g; in [19], “Non-toxic”; in series [20] it was “Non-toxic”; in series [21], “Non-toxic”. Further, the inhibition in vivo at 260 mg/kg in series [15] amounted to 72.5%.
